This note sets out measurements from ChEMBL document CHEMBL4818983, “Structure-activity relationship and hypoglycemic activity of tricyclic matrines with advantage of treating diabetic nephropathy” (Eur J Med Chem, 2020).

This assay relates to HepG2. Nature of the assay: Increase in glucose consumption in human HepG2 cells assessed as Gx/GDMSO ratio at 25 uM by glucose oxidase assay. It counts as functional. A digest of the protocol: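 HepG2 glucose consumption screen. Test compounds at 25 μM, metformin at 5 mM. Activity expressed as ratio of glucose consumption to DMSO-treated cells (Gx/G_DMSO).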

In the case of `O=S(=O)(c1ccc(C(F)(F)F)cc1)N1C[C@@H]2CCCN3CCC[C@@H]([C@H]23)[C@H]1CCCCN=C=S`, the Ratio is recorded as 1.02. In the case of `COC(=O)CCC[C@@H]1[C@H]2CCCN3CCC[C@H](CN1S(=O)(=O)c1ccccc1C(F)(F)F)[C@@H]23`, the Ratio worked out at 1.23.

Consider `CNc1nnc(CCC[C@@H]2[C@H]3CCCN4CCC[C@@H](CN2S(=O)(=O)c2cccc(C(F)(F)F)c2)[C@@H]34)s1`, for which the Ratio was determined as 0.86. For `CCCC[C@@H]1[C@H]2CCCN3CCC[C@H](CN1S(=O)(=O)c1cccc(C(F)(F)F)c1)[C@@H]23` the value was 1.2. On to `Cc1ccc(S(=O)(=O)N2C[C@@H]3CCCN4CCC[C@@H]([C@H]34)[C@H]2CCCC(=O)O)cc1`, for which the Ratio was determined as 0.87. For the compound `Nc1nnc(CCC[C@@H]2[C@H]3CCCN4CCC[C@@H](CN2S(=O)(=O)c2ccc(C(F)(F)F)cc2)[C@@H]34)o1`, the Ratio is 1.18.

For the compound `Nc1nnc(CCC[C@@H]2[C@H]3CCCN4CCC[C@@H](CN2S(=O)(=O)c2cccc(C(F)(F)F)c2)[C@@H]34)s1`, the Ratio came out at 1.04. Consider `O=S(=O)(c1ccc(C(F)(F)F)cc1)N1C[C@H]2CCCN3CCC[C@@H]([C@H]23)[C@H]1CCCCO`, for which the Ratio worked out at 1.06. Take `O=C(O)CCC[C@@H]1[C@H]2CCCN3CCC[C@H](CN1S(=O)(=O)c1ccccc1C(F)(F)F)[C@@H]23`: the Ratio came to 1.12. On to `Nc1nnc(CCC[C@@H]2[C@H]3CCCN4CCC[C@@H](CN2S(=O)(=O)c2cccc(C(F)(F)F)c2)[C@@H]34)o1`, for which the Ratio stood at 1.34.

For the compound `CCCC[C@@H]1[C@H]2CCCN3CCC[C@@H](CN1C(=O)Nc1ccc(C(F)(F)F)cc1)[C@@H]23`, the Ratio amounted to 1.08. For `CN(C)c1nnc(CCC[C@@H]2[C@H]3CCCN4CCC[C@@H](CN2S(=O)(=O)c2cccc(C(F)(F)F)c2)[C@@H]34)s1` the value was 0.97; for `CC[C@@H]1[C@H]2CCCN3CCC[C@@H](CN1S(=O)(=O)c1ccccc1C(F)(F)F)[C@@H]23`, 1.26. For `Cc1ccc(S(=O)(=O)N2C[C@H]3CCCN4CCC[C@@H]([C@H]34)[C@H]2CCCCO)cc1` the value was 1.12; for `CCCC[C@@H]1[C@H]2CCCN3CCC[C@@H](CN1C(=O)Nc1cccc(C)c1)[C@@H]23`, 1.32; for `COC(=O)CCC[C@@H]1[C@H]2CCCN3CCC[C@H](CN1S(=O)(=O)c1ccc(C(F)(F)F)cc1)[C@@H]23`, 1.13. As for `O=C1CCC[C@@H]2[C@H]3CCCN4CCC[C@H](CN12)[C@@H]34` [SOPHORIDINE], the Ratio is 1.22.

On to `O=S(=O)(c1cccc(C(F)(F)F)c1)N1C[C@H]2CCCN3CCC[C@@H]([C@H]23)[C@H]1CCCCO`, for which the Ratio turned out to be 1.25. `CCCC[C@@H]1[C@H]2CCCN3CCC[C@H](CN1S(=O)(=O)c1ccc(C(F)(F)F)cc1)[C@@H]23`: the Ratio is 1.17. For `CCCC[C@@H]1[C@H]2CCCN3CCC[C@H](CN1S(=O)(=O)c1ccccc1C(F)(F)F)[C@@H]23` the value was 1.26; for `CC[C@@H]1[C@H]2CCCN3CCC[C@@H](CN1S(=O)(=O)c1ccc(C(F)(F)F)cc1)[C@@H]23`, 1.32; for `COC(=O)CCC[C@@H]1[C@H]2CCCN3CCC[C@H](CN1S(=O)(=O)c1cccc(C(F)(F)F)c1)[C@@H]23`, 1.21. Take `O=C(O)CCC[C@@H]1[C@H]2CCCN3CCC[C@@H](CN1S(=O)(=O)c1ccc(C(F)(F)F)cc1)[C@@H]23`: the Ratio is 1.03. For `O=C(O)C[C@@H]1[C@H]2CCCN3CCC[C@@H](CN1S(=O)(=O)c1cccc(C(F)(F)F)c1)[C@@H]23` the value was 1.06; for `CC(=O)Nc1nnc(CCC[C@@H]2[C@H]3CCCN4CCC[C@@H](CN2S(=O)(=O)c2cccc(C(F)(F)F)c2)[C@@H]34)s1`, 0.89; for `Cc1ccc(S(=O)(=O)N2C[C@@H]3CCCN4CCC[C@@H]([C@H]34)[C@H]2CCCCO)cc1`, 1.16. Then `CCCC[C@@H]1[C@H]2CCCN3CCC[C@@H](CN1C(=O)Nc1ccc(C)cc1)[C@@H]23`, with 1.04; and `O=C(O)CCC[C@@H]1[C@H]2CCCN3CCC[C@H](CN1S(=O)(=O)c1ccc(C(F)(F)F)cc1)[C@@H]23`, with 0.99; and `CCCC[C@@H]1[C@H]2CCCN3CCC[C@@H](CN1C(=O)Nc1ccc(OC(F)(F)F)cc1)[C@@H]23`, with 1.07. As to `O=S(=O)(c1ccccc1C(F)(F)F)N1C[C@H]2CCCN3CCC[C@@H]([C@H]23)[C@H]1CCCCO`, the Ratio was found to be 1.24.

Turning to `O=C(O)CCC[C@@H]1[C@H]2CCCN3CCC[C@H](CN1S(=O)(=O)c1cccc(C(F)(F)F)c1)[C@@H]23`, the Ratio is listed as 1.16. For `CCCC[C@@H]1[C@H]2CCCN3CCC[C@@H](CN1C(=O)Nc1ccccc1C(F)(F)F)[C@@H]23` the value was 1.03; for `CCCC[C@@H]1[C@H]2CCCN3CCC[C@H](CN1S(=O)(=O)c1ccc(C)cc1)[C@@H]23`, 1.07; for `CCNc1nnc(CCC[C@@H]2[C@H]3CCCN4CCC[C@@H](CN2S(=O)(=O)c2ccc(C)cc2)[C@@H]34)s1`, 0.79. Regarding `CCCC[C@@H]1[C@H]2CCCN3CCC[C@@H](CN1S(=O)(=O)c1ccc(C)cc1)[C@@H]23`, the Ratio is reported as 1.03.

For `O=C1CCC[C@@H]2[C@H]3CCCN4CCC[C@@H](CN12)[C@@H]34` [MATRINE], the Ratio amounted to 1.26. As for `CCCC[C@@H]1[C@H]2CCCN3CCC[C@@H](CN1C(=O)Nc1ccccc1C)[C@@H]23`, the Ratio is listed as 1.3. Then `COC(=O)CCC[C@@H]1[C@H]2CCCN3CCC[C@H](CN1S(=O)(=O)c1ccc(C)cc1)[C@@H]23`, with 1.14. Turning to `CCCC[C@@H]1[C@H]2CCCN3CCC[C@@H](CN1C(=O)Nc1ccc(F)cc1)[C@@H]23`, the Ratio was found to be 1.02. Consider `O=S(=O)(c1ccc(C(F)(F)F)cc1)N1C[C@@H]2CCCN3CCC[C@@H]([C@H]23)[C@H]1CCCCO`, for which the Ratio came to 1.04. Then `O=C1C=CC[C@@H]2[C@H]3CCCN4CCC[C@@H](CN12)[C@@H]34` [SOPHOCARPINE], with 1.11.

With `CCCC[C@@H]1[C@H]2CCCN3CCC[C@@H](CN1C(=O)Nc1c(C)cccc1C)[C@@H]23`, the Ratio is given as 1.14. As for `CCCC[C@@H]1[C@H]2CCCN3CCC[C@@H](CN1C(=O)Nc1cccc(C(F)(F)F)c1)[C@@H]23`, the Ratio is listed as 1. As to `CCCC[C@@H]1[C@H]2CCCN3CCC[C@@H](CN1S(=O)(=O)c1ccccc1C(F)(F)F)[C@@H]23`, the Ratio worked out at 1.01.
